Active and inactive are the calls of the source. The calls are words filed in the database; no cut-off is given here.
How the values were obtained:
[1] = tested on: Staphylococcus aureus; assay: Antibacterial activity against methicillin-resistant Staphylococcus aureus clinical isolate 1-may after 16 to 20 hrs by broth microdilution method; assay type: functional
In short: (§1)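 CLSI broth microdilution in Mueller-Hinton broth. A 4-6 h culture was diluted to about 10⁶ CFU/mL and mixed 1:1 with compound dilutions prepared at 256 to 0.5 µg/mL from aqueous stocks. Plates were incubated at 37 °C for 16-20 h and read visually for MIC. Each concentration was run in duplicate, and the experiment was repeated at least twice. Vancomycin and meropenem were comparators.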

[2] = tested on: Staphylococcus aureus; assay: Antibacterial activity against methicillin-resistant Staphylococcus aureus clinical isolate 0831010 after 16 to 20 hrs by broth microdilution method; assay type: functional; in short: as §1
[3] = tested on: Staphylococcus aureus; assay: Antibacterial activity against methicillin-resistant Staphylococcus aureus clinical isolate 1104060 after 16 to 20 hrs by broth microdilution method; assay type: functional; in short: as §1
[4] = tested on: Enterococcus faecalis; assay: Antibacterial activity against Enterococcus faecalis ATCC 29212 after 16 to 20 hrs by broth microdilution method; assay type: functional
In short: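 Broth microdilution per CLSI. Bacteria grown 4-6 h (about 10⁸ CFU/mL), then diluted to about 10⁶ CFU/mL. Medium: Mueller-Hinton broth, except Luria-Bertani broth for E. coli. Compounds in sterile water, twofold series 256-0.5 µg/mL, mixed 1:1 with inoculum, 37 °C for 16-20 h. MIC is the lowest concentration without visible growth. Duplicate wells; experiment repeated at least twice.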

[5] = tested on: Escherichia coli; assay: Antibacterial activity against drug-resistant NDM1 producing Escherichia coli clinical isolate EC-13-49 after 16 to 20 hrs by broth microdilution method; assay type: functional; in short: as §1
[6] = tested on: Staphylococcus aureus; assay: Disruption of 24 hrs cultured Staphylococcus aureus ATCC 29213 biofilm assessed as cell viability in biofilm at 32 ug/ml after 24 hrs by crystal violet staining-based assay (reference value: 15.96 log10CFU/ml); assay type: functional
[7] = tested on: Escherichia coli; assay: Antibacterial activity against drug-resistant NDM1 producing Escherichia coli clinical isolate EA-14-61 after 16 to 20 hrs by broth microdilution method; assay type: functional; in short: as §1
[8] = tested on: Staphylococcus aureus; assay: Disruption of 24 hrs cultured Staphylococcus aureus ATCC 29213 biofilm assessed as cell viability in biofilm at 128 ug/ml after 24 hrs by crystal violet staining-based assay (reference value: 15.96 log10CFU/ml); assay type: functional
[9] = tested on: Staphylococcus aureus; assay: Bactericidal activity against Staphylococcus aureus ATCC 29213 after 20 to 24 hrs; assay type: functional; conditions: read-out: MBC99.9
In short: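 MBC: wells showing little or no turbidity in the broth microdilution MIC assay were plated (20 µL) on agar and incubated 20-24 h at 37 °C. MBC is the lowest concentration giving no colonies.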

[10] = tested on: Staphylococcus aureus; assay: Antibacterial activity against methicillin-resistant Staphylococcus aureus clinical isolate 20131012632sau after 16 to 20 hrs by broth microdilution method; assay type: functional; in short: as §1
[11] = tested on: Staphylococcus aureus; assay: Induction of cytoplasmic membrane depolarization in Staphylococcus aureus ATCC 29213 at 10 to 20 ug/ml measured every 2 mins for 12 mins by DiSC35 dye-based fluorescence assay; assay type: functional, organism-based
In short: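 Mid-log cells (~10⁸ CFU/mL) were suspended in PBS (S. aureus) or HEPES/glucose/KCl with EDTA (E. coli). They were preloaded with DiSC3(5) for 30 min (S. aureus) or 40 min (E. coli), and baseline fluorescence was read for 8 min. Compound was added to 20 µg/mL final, and fluorescence (ex 622/em 670 nm) was read every 2 min for 12 min. Water served as control.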

[12] = tested on: Staphylococcus aureus; assay: Ratio of MBC99.9 for methicillin-resistant Staphylococcus aureus in presence of 50% sheep serum to MBC99.9 for methicillin-resistant Staphylococcus aureus ATCC 29213 in presence of 50% sheep plasma; assay type: functional
In short: (§2)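 MRSA at 10⁵ CFU/mL in 50% MHB plus 50% sheep serum, plasma or defibrinated blood; serum and plasma were obtained by centrifugation at 3,500 rpm for 10 min. Aqueous dilutions prepared at 512-4 µg/mL were added 1:3 to the suspension and incubated for 20-24 h at 37 °C. Well contents (20 µL) were plated on MHA for 20-24 h, and MBC was the concentration giving no colonies.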

[13] = tested on: Staphylococcus aureus; assay: Disruption of 24 hrs cultured Staphylococcus aureus ATCC 29213 biofilm assessed as cell viability in biofilm at 8 ug/ml after 24 hrs by crystal violet staining-based assay (reference value: 15.96 log10CFU/ml); assay type: functional
[14] = tested on: Staphylococcus aureus; assay: Bactericidal activity against methicillin-resistant Staphylococcus aureus in presence of 50% sheep blood after 20 to 24 hrs; assay type: functional; conditions: read-out: MBC99.9; in short: as §2
[15] = tested on: Escherichia coli; assay: Antibacterial activity against drug-resistant NDM1 producing Escherichia coli clinical isolate Ecl-14-59 after 16 to 20 hrs by broth microdilution method; assay type: functional; in short: as §1
[16] = tested on: Staphylococcus aureus; assay: Induction of inner membrane permeabilization in Staphylococcus aureus ATCC 29213 at 10 to 20 ug/ml measured every 2 mins for 12 mins by propidium iodide staining-based fluorescence assay; assay type: functional, organism-based
In short: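 Mid-log cells (~10⁸ CFU/mL) were suspended in PBS (S. aureus) or HEPES/glucose/KCl (E. coli). They were preincubated with propidium iodide for 30 min (S. aureus) or 40 min (E. coli), and baseline fluorescence was read for 8 min. Compound was added to 20 µg/mL final, and fluorescence (ex 535/em 617 nm) was read every 2 min for 12 min.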

[17] = tested on: Staphylococcus aureus; assay: Antibacterial activity against methicillin-resistant Staphylococcus aureus clinical isolate 20130911034sau after 16 to 20 hrs by broth microdilution method; assay type: functional; in short: as §1
[18] = tested on: Staphylococcus aureus; assay: Disruption of 24 hrs cultured Staphylococcus aureus ATCC 29213 biofilm assessed as cell viability in biofilm at 4 ug/ml after 24 hrs by crystal violet staining-based assay (reference value: 15.96 log10CFU/ml); assay type: functional
[19] = tested on: Escherichia coli; assay: Antibacterial activity against drug-resistant NDM1 producing Escherichia coli clinical isolate Ecl-14-58 after 16 to 20 hrs by broth microdilution method; assay type: functional; in short: as §1
[20] = tested on: Escherichia coli; assay: Antibacterial activity against drug-resistant NDM1 producing Escherichia coli clinical isolate EC-14-54 after 16 to 20 hrs by broth microdilution method; assay type: functional; in short: as §1
[21] = tested on: Klebsiella pneumoniae; assay: Antibacterial activity against drug-resistant carbapenemase producing Klebsiella pneumoniae clinical isolate KP-14-1 after 16 to 20 hrs by broth microdilution method; assay type: functional; in short: as §1
[22] = tested on: Klebsiella pneumoniae; assay: Antibacterial activity against drug-resistant carbapenemase producing Klebsiella pneumoniae clinical isolate KP-13-55 after 16 to 20 hrs by broth microdilution method; assay type: functional; in short: as §1
[23] = tested on: Klebsiella pneumoniae; assay: Antibacterial activity against drug-resistant carbapenemase producing Klebsiella pneumoniae clinical isolate KP-14-18 after 16 to 20 hrs by broth microdilution method; assay type: functional; in short: as §1
[24] = tested on: Klebsiella pneumoniae; assay: Antibacterial activity against drug-resistant carbapenemase producing Klebsiella pneumoniae clinical isolate EC-13-23 after 16 to 20 hrs by broth microdilution method; assay type: functional; in short: as §1
[25] = tested on: Klebsiella pneumoniae; assay: Antibacterial activity against drug-resistant carbapenemase producing Klebsiella pneumoniae clinical isolate KP-13-45 after 16 to 20 hrs by broth microdilution method; assay type: functional; in short: as §1
[26] = tested on: Staphylococcus aureus; assay: Antibacterial activity against methicillin-resistant Staphylococcus aureus clinical isolate 1208143 after 16 to 20 hrs by broth microdilution method; assay type: functional; in short: as §1
[27] = tested on: Escherichia coli; assay: Antibacterial activity against drug-resistant NDM1 producing Escherichia coli clinical isolate KP-13-58 after 16 to 20 hrs by broth microdilution method; assay type: functional; in short: as §1
[28] = tested on: Staphylococcus aureus; assay: Disruption of 24 hrs cultured Staphylococcus aureus ATCC 29213 biofilm assessed as cell viability in biofilm at 64 ug/ml after 24 hrs by crystal violet staining-based assay (reference value: 15.96 log10CFU/ml); assay type: functional

CCCCCCCC[N+](C)(C)CC(=O)Nc1ccc(C(=O)/C=C/c2ccccc2F)cc1.[Cl-]
MIC [1]: 1 mg/L | MIC [2]: 0.5 mg/L | MIC [3]: 8 mg/L | MIC [4]: 1 mg/L | MIC [5]: 4 mg/L | Activity [6]: 9.59 log10CFU/ml | MIC [7]: 4 mg/L | Activity [8]: 8.95 log10CFU/ml | MBC [9]: 8 mg/L | MIC [10]: 2 mg/L | Activity [11]: Active | Ratio [12]: 2 | Activity [13]: 11.696 log10CFU/ml | MBC [14]: 128 mg/L | MIC [15]: 16 mg/L | Activity [16]: Active | MIC [17]: 0.5 mg/L | Activity [18]: 12.93 log10CFU/ml | MIC [19]: 4 mg/L | MIC [20]: 16 mg/L | MIC [21]: 8 mg/L | MIC [22]: 16 mg/L | MIC [23]: 16 mg/L | MIC [24]: 4 mg/L | MIC [25]: 4 mg/L | MIC [26]: 1 mg/L | MIC [27]: 1 mg/L | Activity [28]: 9.41 log10CFU/ml
